This is an account of results in ChEMBL document CHEMBL4392868, “Cytotoxic Tigliane Diterpenoids from Croton damayeshu” (J Nat Prod, 2019).

The subject of assay [1] is A549. Kind of assay: Cytotoxicity against human A549 cells assessed as inhibition of cell growth at 10 uM measured after 72 hrs by CCK8 assay relative to control. The format is functional. Particulars: A549, 72 h. A general note: Tetrazolium assays rely on reduction of a dye to a coloured formazan, in cell work by metabolically active cells.
For assay [2], the system named is HL-60. Nature of the assay: Cytotoxicity against human HL60 cells assessed as inhibition of cell growth at 10 uM measured after 72 hrs by CCK8 assay relative to control. The assay is classed as functional. Particulars: HL-60, 72 h.
The subject of assay [3] is A549. Nature of the assay: Cytotoxicity against human A549 cells measured after 72 hrs by CCK8 assay. The assay is classed as functional, cell-based. Particulars: A549, 72 h. Put shortly:
(§1)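 Human tumor cell lines A549 and HL-60 were assayed in vitro for cytotoxicity by the CCK-8 colorimetric method. Adriamycin served as the positive control, and IC50 values are reported in μM.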

Assay [4] concerns HL-60. Kind of assay: Cytotoxicity against human HL60 cells measured after 72 hrs by CCK8 assay. Particulars: HL-60, 72 h. The assay is classed as functional, cell-based. Put shortly: as §1

By inhibition is commonly meant the share of the control response that was lost under treatment. As usually defined, the IC50 is the concentration that gives 50% inhibition. A low value points to higher potency.

SMILES strings stand for the structures. Counter-ions that a name gives are not always drawn.

`CC[C@H](C)C(=O)O[C@@]12[C@H](O)[C@@H](C)[C@]3(O)[C@@H]4C=C(C)C(=O)[C@@H]4CC(CO)=C[C@H]3[C@@H]1C2(C)C`: the inhibition at 10 µM in the assay with A549 [1] and with HL-60 [2] was below 50% throughout.

In the assay with A549 [3], `C/C=C(\C)C(=O)O[C@@H]1[C@@H](C)[C@]2(O)[C@@H]3C=C(C)C(=O)[C@@H]3CC(CO)=C[C@H]2[C@@H]2C(C)(C)[C@]12OC(=O)[C@@H](C)CC` gave an IC50 of 18300 nM. For the same molecule, the inhibition at 10 µM in the assay on HL-60 [2] is below 50%.

On to `CC[C@H](C)C(=O)O[C@@H]1[C@@H](C)[C@]2(O)[C@@H]3C=C(C)C(=O)[C@@H]3CC(CO)=C[C@H]2[C@@H]2C(C)(C)[C@]12OC(=O)[C@@H](C)CC`, for which the values for the 50% inhibitory concentration (IC50) with HL-60 [4] and in the assay on A549 [3] were 18900 nM and 4600 nM, respectively.

As to `COc1cccc2c1C(=O)c1c(O)c3c(c(O)c1C2=O)C[C@@](O)(C(=O)CO)C[C@@H]3O[C@H]1C[C@H](N)[C@H](O)[C@H](C)O1` [DOXORUBICIN HYDROCHLORIDE], the figures for the IC50 in the assay with HL-60 [4] and in the assay on A549 [3] were 80 nM and 400 nM, respectively.

Consider `C/C=C(\C)C(=O)O[C@@H]1[C@@H](C)[C@]2(O)[C@@H]3C=C(C)C(=O)[C@@H]3CC(CO)=C[C@H]2[C@@H]2C(C)(C)[C@]12OC(C)=O`, for which the inhibition at 10 µM with A549 [1] and with HL-60 [2] was below 50% in each case.

`CC[C@H](C)C(=O)O[C@@]12[C@H](O)[C@@H](C)[C@]3(O)[C@@H]4C=C(C)C(=O)[C@@H]4CC(C=O)=C[C@H]3[C@@H]1C2(C)C` yielded an IC50 with A549 [3] of 900 nM. In the assay on HL-60 [2], the inhibition at 10 µM is below 50%.

With `C/C=C(\C)C(=O)O[C@@H]1[C@@H](C)[C@]2(O)[C@@H]3C=C(C)C(=O)[C@@H]3CC(C=O)=C[C@H]2[C@@H]2C(C)(C)[C@]12OC(=O)[C@@H](C)CC`, the IC50 in the assay with HL-60 [4] was found to be 2400 nM; in the assay on A549 [3], 1300 nM.

As to `CC1=C[C@@H]2[C@@H](CC(CO)=C[C@H]3[C@@H]4C(C)(C)[C@]4(OC(=O)[C@@H](C)[C@@H](C)O)[C@H](O)[C@@H](C)[C@]23O)C1=O`, the inhibition at 10 µM in the assay with A549 [1] and in the assay with HL-60 [2] was below 50% each time.

As to `CC[C@H](C)C(=O)O[C@@H]1[C@@H](C)[C@]2(O)[C@@H]3C=C(C)C(=O)[C@@H]3CC(CO)=C[C@H]2[C@@H]2C(C)(C)[C@]12OC(=O)C(C)C`, the IC50 in the assay on A549 [3] was 3700 nM. The inhibition at 10 µM in the assay on HL-60 [2] was below 50%.

For `CC[C@H](C)C(=O)O[C@@]12[C@H](OC(=O)c3ccccc3)[C@@H](C)[C@]3(O)[C@@H]4C=C(C)C(=O)[C@@H]4CC(CO)=C[C@H]3[C@@H]1C2(C)C`, the IC50 with HL-60 [4] worked out at 22700 nM; in the assay on A549 [3] it was 4100 nM.

`CC1=C[C@@H]2[C@@H](CC(C=O)=C[C@H]3[C@@H]4C(C)(C)[C@]4(OC(=O)C(C)C)[C@H](O)[C@@H](C)[C@]23O)C1=O`: the inhibition at 10 µM in the assay with A549 [1] and in the assay with HL-60 [2] was below 50% throughout.

Regarding `C/C=C(\C)C(=O)O[C@@H]1[C@@H](C)[C@]2(O)[C@@H]3C=C(C)C(=O)[C@@H]3CC(CO)=C[C@H]2[C@@H]2C(C)(C)[C@]12OC(=O)[C@@H](C)[C@@H](C)O`, the inhibition at 10 µM in the assay with A549 [1] and with HL-60 [2] was below 50% in each case.

For `C/C=C(\C)C(=O)O[C@@H]1[C@@H](C)[C@]2(O)[C@@H]3C=C(C)C(=O)[C@@H]3CC(CO)=C[C@H]2[C@@H]2C(C)(C)[C@]12OC(=O)C(C)C`, the IC50 with HL-60 [4] is 1800 nM; with A549 [3] it was 1900 nM.

For the molecule `CC1=C[C@@H]2[C@@H](CC(CO)=C[C@H]3[C@@H]4C(C)(C)[C@]4(OC(=O)C(C)C)[C@H](O)[C@@H](C)[C@]23O)C1=O`, the inhibition at 10 µM in the assay with A549 [1] and in the assay on HL-60 [2] was below 50% throughout.
